Data taken from ChEMBL document CHEMBL3400013, “Synthesis and biological activity evaluation of hydrazone derivatives based on a Tröger's base skeleton” (Bioorg Med Chem, 2015).
pIC50: −log10 of the molar value. Active and inactive are the calls of the source. No cut-off for these calls is given here.

What was measured:
Candida albicans = experiment: Antifungal activity against Candida albicans up to 200 uM after 24 to 48 hrs by broth microdilution method; assay type: functional, organism-based
BJ [1] = experiment: Selectivity index, ratio of IC50 for human BJ cells to IC50 for human CCRF-CEM cells; assay type: functional; conditions: pooled result: one value given for 2 cell lines, strains, targets or settings
Pseudomonas aeruginosa = experiment: Antimicrobial activity against multidrug-resistant Pseudomonas aeruginosa A/16575 up to 200 uM after 24 to 48 hrs by broth microdilution method; assay type: functional, organism-based
CCRF-CEM [2] = experiment: Induction of apoptosis in human CCRF-CEM cells assessed as inhibition of RNA synthesis at IC50 after 24 hrs by propidium iodide/BrU staining by flow cytometry; assay type: functional; design: scale not given: the % may be the effect or the level left
BJ [3] = experiment: Selectivity index, ratio of IC50 for human BJ cells to IC50 for human K562 cells; assay type: functional
[4] = Metal chelating activity of the compound assessed as formation of Mg2+ complex by UV-vis spectrometry; assay type: physicochemical
CCRF-CEM [5] = experiment: Induction of apoptosis in human CCRF-CEM cells assessed as mitotic cells at IC50 after 24 hrs by pH3Ser10+ labeling-based flow cytometry; assay type: functional
CCRF-CEM [6] = experiment: Cell cycle arrest in human CCRF-CEM cells assessed as accumulation at G2/M phase at 5 times IC50 after 24 hrs by propidium iodide staining-based flow cytometry; assay type: functional
In short: (§1)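 Cells were then fixed in 70% ethanol, washed in hypotonic citrate buffer, treated with RNase (50 µg/mL) and stained with propidium iodide. Flow cytometry used a 488 nm laser. Apoptosis was scored as the percentage of particles with propidium content below G0/G1.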

CCRF-CEM [7] = experiment: Cell cycle arrest in human CCRF-CEM cells assessed as accumulation at G0/G1 phase at IC50 after 24 hrs by propidium iodide staining-based flow cytometry; assay type: functional; in short: as §1
BJ [8] = experiment: Selectivity index, ratio of IC50 for human BJ cells to IC50 for human CEM-DNR cells; assay type: functional
[9] = Metal chelating activity of the compound assessed as formation of Co2+ complex by UV-vis spectrometry; assay type: physicochemical
BJ [10] = experiment: Selectivity index, ratio of IC50 for human BJ cells to IC50 for human K562-TAX cells; assay type: functional
CCRF-CEM [11] = experiment: Induction of apoptosis in human CCRF-CEM cells assessed as inhibition of RNA synthesis after 24 hrs by propidium iodide/BrU staining by flow cytometry; assay type: functional, cell-based
CCRF-CEM [12] = experiment: Cytostatic activity against human CCRF-CEM cells after 72 hrs by MTT assay; assay type: functional, cell-based
In short: (§2)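 Cells were seeded at 25,000–30,000 per well and pre-incubated for 24 h at 37°C in 5% CO2. Four-fold compound dilutions were added in duplicate and incubated for 72 h. MTT was added for 1–4 h, and formazan was dissolved in 10% aq SDS (pH 5.5) overnight at 37°C. OD was read at 540 nm. IC50 came from dose-response curves, mean ± SD of eight independent experiments.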

CCRF-CEM [13] = experiment: Induction of apoptosis in human CCRF-CEM cells assessed as apoptotic cells at 5 times IC50 after 24 hrs by propidium iodide staining-based flow cytometry; assay type: functional; in short: as §1
Escherichia coli [14] = experiment: Antimicrobial activity against Escherichia coli CCM 3954 up to 200 uM after 24 to 48 hrs by broth microdilution method; assay type: functional, organism-based
Escherichia coli [15] = experiment: Antimicrobial activity against multidrug-resistant Escherichia coli C/16702 up to 200 uM after 24 to 48 hrs by broth microdilution method; assay type: functional, organism-based
A549 = experiment: Cytostatic activity against human A549 cells after 72 hrs by MTT assay; assay type: functional, cell-based; conditions: A549, 72 h; in short: as §2
Nucleic Acid = experiment: Binding affinity to DNA (unknown origin) assessed as DNA intercalation by UV-visible spectrophotometry in presence of Fe3+; assay type: nucleic-acid assay
[16] = Cytostatic activity against human CEM-DNR cells after 72 hrs by MTT assay; assay type: functional, cell-based; in short: as §2
BJ [17] = experiment: Cytostatic activity against human BJ cells after 72 hrs by MTT assay; assay type: ADME, cell-based; in short: as §2

Compound | Activity (Candida albicans) | Ratio IC50 (BJ [1]) | Activity (Pseudomonas aeruginosa) | Activity (CCRF-CEM [2]) [%] | Ratio IC50 (BJ [3]) | Activity [4] | Activity (CCRF-CEM [5]) [%] | Activity (CCRF-CEM [6]) [%] | Activity (CCRF-CEM [7]) [%] | Ratio IC50 (BJ [8]) | Activity [9] | Ratio IC50 (BJ [10]) | pIC50 (CCRF-CEM [12]) | Activity (CCRF-CEM [13]) [%] | Activity (Escherichia coli [14]) | Activity (Escherichia coli [15]) | pIC50 (A549) | Activity (Nucleic Acid) | pIC50 [16] | pIC50 (BJ [17]) | other results
O=C(N/N=C/c1nccc2ccccc12)c1ccc2c3c(ccc2c1)N1Cc2c(ccc4cc(C(=O)N/N=C/c5nccc6ccccc56)ccc24)N(C3)C1 | inactive | 172 | inactive | 44 | 121.9 | Not Active | 1.65 | 13.57 | 46.09 | 15.9 | Active | 9.9 | 6.24 | 10.73 | inactive | inactive | 4.73 | Active | 5.20 | < 4.00 | inhibition (CCRF-CEM [11]): Dose-dependent effect
O=C(NN=C(c1ccccn1)c1ccccn1)c1ccc2c3c(ccc2c1)N1Cc2c(ccc4cc(C(=O)NN=C(c5ccccn5)c5ccccn5)ccc24)N(C3)C1 | inactive | 1.7 | inactive | 60.37 | 2.4 | Not Active | 0.53 | 28.23 | 28.27 | 0.7 | Active | 2.8 | 6.04 | 24.51 | inactive | inactive | 5.69 | Active | 5.68 | 5.68 | –
O=C(N/N=C/c1ccccc1O)c1ccc2c3c(ccc2c1)N1Cc2c(ccc4cc(C(=O)N/N=C/c5ccccc5O)ccc24)N(C3)C1 | inactive | 0.9 | inactive | 59.79 | 0.6 | Not Active | 0.62 | 18.92 | 30.6 | 0.1 | Active | 0.4 | 6.44 | 50.23 | inactive | inactive | 6.01 | Active | 5.37 | 6.57 | –
Cc1ccc(O)c(/C=N/NC(=O)c2ccc3c4c(ccc3c2)N2Cc3c(ccc5cc(C(=O)N/N=C/c6cc(C)ccc6O)ccc35)N(C4)C2)c1 | inactive | 0.8 | inactive | 33.57 | 0.5 | Not Active | 1.04 | 14.79 | 40.52 | 0.1 | Active | 0.4 | 6.24 | 54.07 | inactive | inactive | 6.27 | Active | 5.27 | 6.16 | –
O=C(N/N=C/c1cc(F)ccc1O)c1ccc2c3c(ccc2c1)N1Cc2c(ccc4cc(C(=O)N/N=C/c5cc(F)ccc5O)ccc24)N(C3)C1 | inactive | 26.3 | inactive | 63.13 | 18.1 | Not Active | 0.3 | 16.49 | 31.5 | 9.8 | Active | 17.6 | 5.80 | 58.01 | inactive | inactive | 5.91 | Active | 5.37 | 4.27 | inhibition (CCRF-CEM [11]): Dose-dependent effect
COC(=O)c1ccc(O)c(/C=N/NC(=O)c2ccc3c4c(ccc3c2)N2Cc3c(ccc5cc(C(=O)N/N=C/c6cc(C(=O)OC)ccc6O)ccc35)N(C4)C2)c1 | inactive | 16.3 | inactive | 28.66 | 9.4 | Not Active | 1.19 | 13.26 | 48.63 | 3.2 | Active | 4.3 | 5.25 | 14.56 | inactive | inactive | 4.92 | Active | 4.55 | 4.06 | –
COc1ccc(O)c(/C=N/NC(=O)c2ccc3c4c(ccc3c2)N2Cc3c(ccc5cc(C(=O)N/N=C/c6cc(OC)ccc6O)ccc35)N(C4)C2)c1 | inactive | 162.3 | inactive | 63.95 | 357.2 | Not Active | 0.99 | 12.4 | 30 | 13.3 | Active | 137.7 | 6.74 | 21.74 | inactive | inactive | 6.64 | Active | 5.67 | 4.24 | –
O=C(N/N=C/c1cc(O)ccc1O)c1ccc2c3c(ccc2c1)N1Cc2c(ccc4cc(C(=O)N/N=C/c5cc(O)ccc5O)ccc24)N(C3)C1 | inactive | 63.2 | inactive | 48.47 | 8 | Not Active | 2.34 | 20.46 | 37.38 | 1.4 | Active | 13.8 | 7.22 | 9.74 | inactive | inactive | 6.77 | Active | 5.59 | 5.18 | –
